Test system: MS2 coat protein
Assay: apparent Kd, MS2 coat protein; higher = weaker binding; RNA-MaP array; FMN 200 µM where present
Method in brief: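 Stalled E. coli RNA polymerase produced the designs on Illumina sequencing-chip clusters. SNAP-549-labelled MS2 coat protein was added from 0.7 or 1.5 nM, doubling to 3 µM, without and then with constant ligand, in 100 mM Tris-HCl pH 7.5, 80 mM KCl, 4 mM MgCl2, BSA, DTT, yeast tRNA and Tween-20. The apparent Kd is the median of filtered per-cluster fits of green signal normalised to red-channel RNA signal and control-cluster median Fmax.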

[1] = designed as: OFF switch for flavin mononucleotide, no ligand
[2] = ligand present: flavin mononucleotide, designed as: OFF switch for flavin mononucleotide
[3] = designed as: ON switch for flavin mononucleotide, no ligand
[4] = ligand present: flavin mononucleotide, designed as: ON switch for flavin mononucleotide

Row | Sequence | apparent Kd [1] | apparent Kd [2] | apparent Kd [3] | apparent Kd [4]
1 | CGCAGGAUACAGAAGGAGUUAUUGAGAGGUUUACUAGGAUAUGUUCACAUGAGGAUCACCCAUGUCAUAUGGUUUUUUAUUGCG | 12.5 nM | 11.7 nM |  | 
2 | GUUUAGUGAGGAUAUGUGGCUUCGAUCGUGCGCGGUCGGCUACAGAAGGCACAUGAGGAUCACCCAUGUUCCUC | 37.1 nM | 506 nM |  | 
3 | UUACAUACAAAGGUACAUGAGGAUCACCCAUGUUUAUUGGGAAGAAGGGUAACAGUACUACAUAUAUAGGAUAUUUCACAAAUG |  |  | 195 nM | 144 nM
4 | GCAUGGAAAGUGAGGAUAUACCACUGGAUACAGUGGUAGAAGGCACAUGAGGAUCACCCAUGUUUCUACCAUGC | 13.4 nM | 19.1 nM |  | 
5 | CGGGCUGCUGUGAGGAUAUGCCUGUGGGUGCGUGGGUAGAAGGCACAUGAGGAUCACCCAUGUCCUGCAGCUCG |  | 717 nM |  | 
6 | GCUCGGAGAGGAUAUACAUGAGGAUCACCCAUGUAGGUAAGCAGCGAUGGCAGUCCAUGUAGAAGGUUCAGGUG | 43.4 nM | 49.7 nM |  | 
7 | GAGUGGAAGGCCGCUACAUGAGGAUCACCCAUGUGCUAAGCACAGGAUAUCGCGCGGGCCCGGCGCGAGAAGGGUGACGGCCUU |  |  | 1010 nM | 272 nM
8 | GGACGUCAGAUUAACAUGAGGAUCACCCAUGUCUUUUGACAUGAGGAUAUGCAACCUAAUUGGUUGCAGAAGGCAUGGACGUCC |  |  | 917 nM | 85.2 nM
9 | UUGUUGUAUGUAGGAUAUGCAUAUUAUUAUUAUGCAGAAGGACAUGAGGAUCACCCAUGUAUAUUAUUAUUAUAUAUUAUAUAU | 30 nM | 49.3 nM |  | 
10 | GCUAGAGCAGGAUAUCUAGAUCCACACAUGAGGAUCACCCAUGUACAGUCGAAAGACUGAAGAGAAGGGCUCUAGC | 69.7 nM | 92.7 nM |  | 
11 | UGUAUGGACAGAGGAUAUACCGAUAGGAUCUACUAUCGAACAAUCCUCACAUGAGGAUCACCCAUGUAGAAGGCUGUCCAUACU | 24.1 nM | 283 nM |  | 
12 | GGUGCCAUGUAGAAGGCAGACCUGAUUCAGAUCUGAGGAUAUACAUGAGGAUCACCCAUGUAAAGGCACCGCACGAGAGUGCAA | 6.05 nM | 8.57 nM |  | 
13 | GCUUCACAUGAGGAUCACCCAUGUCUUCGGAGUCGAGGAUAUGGUCACUGUAAACAGUGGCCAGAAGGCGAGGAGC |  |  | 54.1 nM | 35 nM
14 | GUUGCGUUUGUGAGGAUAUGCUGUUCCUUGGUUCGGCAGAAGGCACAUGAGGAUCACCCAUGUGGUGUCGUUCC | 15.5 nM | 28.7 nM |  | 
15 | CCUUUCGGUGUCAGGAUAUACUGCGCCUGGCGCAAGUAGAAGGGACAUGAGGAUCACCCAUGUAGCGGGACCGA | 73.7 nM | 81.9 nM |  | 
16 | CGCCCGGGAGGAUAUCCAAUAUAUGACAUGAGGAUCACCCAUGUUUCCACUCGUACCUCCGGAGAAGGCCCGGCGC | 22.2 nM | 22.4 nM |  | 
17 | AAGAAGUCAGGAUAUCCAGCUCGUCACUUGCGUGAUGAGUUGGAGAAGGGACAUGAGGAUCACCCAUGUAAAGC | 47.9 nM | 45.7 nM |  | 
18 | CUUUAAGUCGAGAAGGACAUGAGGAUCACCCAUGUAGGAUAUCGAUUAGCUUACAACCCGAGCCGCAUUGGUAUGACUGGUGGG |  |  | 12.9 nM | 6.23 nM
19 | GUUGCUAUCGGAGGAUAUUCAUACCGGAAACGGACAUGAGGAUCACCCAUGUCGCGAAAGCGUUGGGAGAAGGCCGAUAGCAAC |  |  | 248 nM | 21.4 nM
20 | AGGUACAUCAUAGGAUAUCGUGUGUAAACAUGAGGAUCACCCAUGUCAUCCGAGAGUAUAUCGACCGAGAAGGGUGAUGUACCU |  |  | 22 nM | 32.5 nM
21 | CUUCGUAUAGAGGAUAUAGGUUACCUCGGUAUCCUAGAAGGCUGUACAUGAGGAUCACCCAUGUACUUCAGAUC | 12.4 nM | 14.5 nM |  | 

Row | Sequence | apparent Kd [1] | apparent Kd [2] | apparent Kd [3] | apparent Kd [4]
22 | GUAGCAUACGGAGGAUAUUCAUACCGGAAACGGACAUGAGGAUCACCCAUGUGGCGAAAGCCAUGGGAGAAGGCCGUAUGCUAC |  |  | 318 nM | 149 nM
23 | UUAGCAACAUGAGGAUCACCCAUGUAGGAUAUCGCUAUUGUAAUCAUGAAACAUGAUUACAAUAGCGAGAAGGACAUAUGCUAA | 6.42 nM | 9.48 nM |  | 
24 | GUGGAGUAAGGAUAUACAUGAGGAUCACCCAUGUGAGGGUAUGUGAUGGGAGUAGGUUGUAGAAGGUACGAGGA | 287 nM | 131 nM |  | 
25 | UUGGAGUACGUAGGAUAUGUAGGAUAUUCCUACAUGAGGAUCACCCAUGUUUACAUGGAAGAAGGACAGAAGGACGUGCUCCAU |  |  | 1120 nM | 14.7 nM
26 | ACAUGAUACAAGAAGGAUGAAUUAGAUUUGAUCAUAGGAUAUUGUUAUAUUGUUUACUCUAAUAACAUGAGGAUCACCCAUGUA |  |  | 10.4 nM | 6.94 nM
27 | GCCAUCGCAUGAGGAUAUAAUCGGGUUUCCCGUUUAGAAGGCAUGUCAUAAGACAUGAGGAUCACCCAUGUAGUUAAGAUGGCA |  |  | 471 nM | 27 nM
28 | UUACCUCAUAUGGUUACAUGAGGAUCACCCAUGUGAAUAGCACAGGAUAUCACGAGGGCCACGUGUGAGAAGGGUGAUGUGAGG |  |  | 438 nM | 167 nM
29 | AAAGUGCCGACGAAGGAUAUAGCGGGUGAGACAUGAGGAUCACCCAUGUAUGCAGAACUCAUCCUCUAGAAGGUUGAGACGGCUA |  |  | 113 nM | 177 nM
30 | UUUGAAUAGGUAGGAUAUACUUUCAAUUUUCUUUUCCUUACAUGAGGAUCACCCAUGUUUACAUUGUAGAAGGACCUCAUUGAU | 215 nM | 173 nM |  | 
31 | AUUAAGAAUGAAGGAUAUCUAAGCGUAAACAAAAGAGAAGGUCAAUAGUACAUGAGGAUCACCCAUGUUAGAAUAGAUGGGAUA | 117 nM | 103 nM |  | 
32 | AAUAUAAGAGCUGGAAAUACUCAAACAUGAGGAUCACCCAUGUAGGAUAUCAGCACGAUAAGUGCUGAGAAGGACAUCCAGCUC | 15 nM | 15.4 nM |  | 
33 | ACAUGAGGAUCACCCAUGUAUAGAUUUGAAUGUUAAGUUACGUAGGAUAUCGUGUUUAGUAUGAUCGAGAAGGACGAUCUGAUA |  |  | 25.8 nM | 20.8 nM
34 | GUCACACACCGCUCCGUGUCUGACAUGAGGAUCACCCAUGUGAGAAGGUAGCGUCGCAGUAACGUUAAGGAUAUCACGUACAGA | 7.04 nM | 7.4 nM |  | 
35 | GGAUAGGACAGAGGAUAUACGUGCUAGUGAUACUAGCAAAAUUUCCUCACAUGAGGAUCACCCAUGUAGAAGGCUGUCCUAUCG | 15.5 nM | 453 nM |  | 
36 | AAACAUGUCCGAGGAUAUCUGGAAACAUUUCCAAGAGAAGGCGGACAUGAGGAUCACCCAUGUCUCUCCUCAUCAAAUCCAAGA | 8 nM | 77.4 nM |  | 
37 | ACGUAUCGUGUAGGAUAUGACACAGGAAACUGGUCAGAAGGACAUGAGGAUCACCCAUGUAGAGUAUGUUAGGAUGACGUAUGC | 43 nM | 261 nM |  | 
38 | CAGUACUGAGGAUAUACAUGAGGAUCACCCAUGUAUCCUAGCUAGGAAACUAGCAAAAGUAGAAGGCAGUACUG | 16 nM | 156 nM |  | 
39 | AUAUGACAUGAGGAUCACCCAUGUGAGGAUAUAUGCGCAGGUCCAGGGACGGCUGUGCAUAGAAGGUGCUUGGG | 307 nM | 268 nM |  | 
40 | AUCAGCUCGUCAGGAUAUACGUCACUGCGUCAUCAGUGUGGUAAGAUCACAUGAGGAUCACCCAUGUAGAAGGGACGAGCUGAU | 15.5 nM | 234 nM |  | 
41 | CCAAACGGAGGAUAUACAAAUUAAGGAAAAAAACGCGAAAAACAUGAGGAUCACCCAUGUAGAAGGCCGAAAAA | 19.3 nM | 17.9 nM |  | 
42 | UCAUUGAUUGUGAGGAUAUCGAUGUGAUGGUUUGUCGAGAAGGCACAUGAGGAUCACCCAUGUUUGUUUGGGCU | 494 nM | 253 nM |  | 

Source: the EternaBench riboswitch data
